ERa SRC1 inh: blocks coactivator binding to human estrogen receptor alpha; P03372; TR-FRET ER-alpha LBD / SRC-1 peptide, estradiol-bound; inhibition, % at 25.6 µM; 86,000 compounds, 1.7% hits; in the data active = inhibition above about 50%;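 also: 0% = receptor plus peptide control and 100% = peptide only without receptor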
Target sequence (P03372 whole entry, looked up, the tested form may be a part): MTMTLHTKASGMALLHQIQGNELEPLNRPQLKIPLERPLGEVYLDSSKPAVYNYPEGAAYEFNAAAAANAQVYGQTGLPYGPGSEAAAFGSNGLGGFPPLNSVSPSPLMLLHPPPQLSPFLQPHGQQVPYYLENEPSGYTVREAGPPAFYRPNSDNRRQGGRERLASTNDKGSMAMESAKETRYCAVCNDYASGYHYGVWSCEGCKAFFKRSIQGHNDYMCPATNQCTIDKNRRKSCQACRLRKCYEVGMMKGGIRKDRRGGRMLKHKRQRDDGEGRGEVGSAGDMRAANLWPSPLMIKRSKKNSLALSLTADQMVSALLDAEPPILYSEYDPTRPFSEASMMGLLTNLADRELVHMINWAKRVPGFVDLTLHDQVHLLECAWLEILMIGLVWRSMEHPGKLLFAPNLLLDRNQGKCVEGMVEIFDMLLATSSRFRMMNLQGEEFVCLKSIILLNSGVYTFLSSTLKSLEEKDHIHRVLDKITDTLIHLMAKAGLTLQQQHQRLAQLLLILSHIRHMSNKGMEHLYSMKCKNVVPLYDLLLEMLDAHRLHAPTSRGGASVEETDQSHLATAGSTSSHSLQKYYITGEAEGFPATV
HUVEC prolif 384: human endothelial cell proliferation inhibition | viability, % at 10 µM (by protocol) | AID 648 | HUVEC proliferation, CellTiter-Glo luminescence, 72 h; hits give low values | 86,000 compounds, 1.1% hits;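 active = viability at or below 30%; inactive = viability above 30%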;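 also: 100% = median luminescence of DMSO-only cell control wells on each plate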
ERb coact inh: blocks coactivator binding to human estrogen receptor beta. Q92731. TR-FRET ER-beta LBD / SRC1-Cy5 peptide binding; receptor agonist-loaded with 1 µM estradiol. inhibition, % at 25.6 µM. 86,000 compounds, 1.3% hits. AID 633;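 active = compounds whose percent inhibition of the receptor-coactivator binding signal exceeds about 50% in the single-dose screen, limit read from the data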;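 also: 0% = receptor plus peptide wells without compound and 100% = peptide-only wells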
H69AR inhibit: blocks growth of human H69AR lung tumor cells; 85,000 compounds, 6% hits; viability, % at 10 µM; H69AR lung tumor viability, ATP luminescence, 72 h; hits give low values;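 active = viability at or below 40%; inactive = viability above 40%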;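 also: multidrug resistant small cell line overexpressing MRP-1 efflux transporter; 100% = mean luminescence of untreated control wells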
ERa coact pot: enhances coactivator binding to human estrogen receptor alpha; P03372; TR-FRET ERalpha-LBD/SRC-Cy5 coactivator binding, 2 h; 100 = basal binding, no effect; coactivator binding (% of control), % at 25.6 µM; 86,000 compounds, 1.3% hits; in the data active = activity above about 200%;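 also: binding measured in presence of low estradiol as agonist stimulus; 0% = peptide alone without receptor and 100% = receptor with peptide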
Lung fibro prol: blocks proliferation of human lung fibroblasts. LL 47 human lung fibroblast viability, ATP luminescence; hits give low values. viability, % at 10 µM. 85,000 compounds, 1.1% hits;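 active = viability at or below 50% in the single dose screen; inactive = viability above 50%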;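 also: compound exposure lasted 72 h before the ATP readout; 100% = median luminescence of untreated cell-only wells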
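Signal: luminescent ATP detection, CellTiter-Glo; assay system: LL 47 human lung fibroblasts; input: 1,150 cells/well; incubation: overnight cell rest, 72 h compound treatment at 37 °C; measure: % viability versus median cells-only luminescence; medium: IMEM growth medium with 15% fetal bovine serum; dosing: compound addition at 0.1% DMSO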
Active calls of the source: *; x = no result shown; [ ] = another dose, or the depositor's remark. Most compounds without a hit are left out; they make up all but 9.2% or so of the library.

SMILES	ERa SRC1 inh	HUVEC prolif 384	ERb coact inh	H69AR inhibit	ERa coact pot	Lung fibro prol
Cc1noc(C)c1COc1ccc(C(=O)OCC(=O)N2c3ccccc3NC(=O)C2(C)C)cc1	73.0*	79.5	67.8*	66.0	53.9	92.8
Cc1cc(C)n(-c2nc(N(c3ccccc3)c3ccccc3)nc(-n3nc(C)cc3C)n2)n1	32.9	37.4	12.6	11.7*	128.9	38.1*
CCOC(=O)c1csc(NC(=O)c2ccc(OC)c(OC)c2)n1	-24.4	98.7	-3.4	80.5	278.8*[fluorescence artefact?]	97.0
COC(=O)c1ccc2c(=O)n(CCN3CCOCC3)c(SCC(=O)NC3CCCCC3)nc2c1	7.1	108.5	0.0	90.2	89.9	106.9
COc1ccc(CC(=O)Nc2c3c(nn2-c2cccc(C)c2C)CS(=O)(=O)C3)cc1	2.8	95.5	-5.1	78.8	116.8	91.4
CC1CN(C(=O)Cc2ccc(-c3ccccc3)cc2)CC(C)O1 (configuration not stated)	5.2	99.0	1.2	81.9	117.9	97.4
O=C(CSc1ncnc2sc3c(c12)CCCC3)c1ccco1	14.4	92.2	23.9	91.2	102.5	101.8
CCC(Oc1ccccc1)C(=O)Nc1ccc(-c2nnc(-c3ccco3)o2)cc1 (configuration not stated)	0.5	101.0	-8.6	100.9	118.3	102.8
CCOC(=O)Cn1c(=O)oc2cc(S(=O)(=O)N3CCN(c4ccccn4)CC3)ccc21	30.6	92.2	33.0	97.0	244.9*[fluorescence artefact?]	91.5
COC(=O)c1cc(COC(=O)c2cccnc2SC)oc1C	0.5	91.8	-1.6	104.0	100.6	96.5
O=[N+]([O-])/C=C/c1c(OCc2ccccc2)ccc2ccccc12	3.3	26.8*	-1.7	2.8*	90.0	7.6*
CCOC(=O)c1nc(S(C)(=O)=O)ncc1N1CCOCC1	-0.4	92.7	-1.4	91.0	122.3	97.0
Cc1ccc(NC(=O)c2nnn(CC(=O)Nc3ccccc3)c2N)cc1C	30.3	81.2	37.2	24.9*	193.5	71.9
COc1cc2[nH]c(=S)n(C3CCCC3)c(=O)c2cc1OC	1.4	81.4	-2.9	58.8	113.8	98.3
Cc1noc(C)c1COC(=O)c1cc2c(C)nn(-c3ccc(F)cc3)c2s1	74.1*[fluorescence artefact?]	53.4	58.6*[fluorescence artefact?]	53.8	150.1	x
O=C(Nc1ccn(C2CC(OC(=O)c3ccccc3)C(CO)O2)c(=O)n1)c1ccccc1 (configuration not stated)	-15.7	91.1	-9.4	100.8	506.6*[fluorescence artefact?]	95.0
CCOC(=O)N1CCN(C(=O)C2CCN(S(=O)(=O)CC)CC2)CC1	0.3	96.7	-4.0	91.2	238.2*[fluorescence artefact?]	96.8
Cn1c(SCC(=O)NCc2ccccc2)nnc1C1CC1	-17.9	95.4	-20.4	71.3	124.3	103.7
Cc1ccc(S(=O)(=O)/N=C(\Sc2ccccc2)c2ccccc2)cc1	48.7	35.5	35.8	40.7	56.6	60.3
COc1cccc(C(=O)Nc2cccc(-c3nnc(-c4ccco4)o3)c2)c1	-13.2	44.8	-1.1	38.0*	102.1	97.4
CCOC(=O)c1c(C)sc2c1N(C(=O)CCl)c1cc(Cl)ccc1S2	-0.9	17.5*	-5.0	0.7*	84.9	2.6*
COc1ccc(Cn2c(-c3ccco3)nc3oc4ccccc4c(=O)c3c2=O)cc1	44.7	75.0	26.7	28.6*	144.8	72.5
CCN1CCN(c2cc(-c3ccccc3)nc3cc(-c4cccc(F)c4)nn23)CC1	-2.7	21.9*	-13.9	40.7	105.3	89.9
C=C(C)COc1ccc(-c2ncncc2Oc2ccc(OC)cc2)c(O)c1	1.8	89.0	-0.2	48.2	77.6	98.4
Cc1ccsc1C1C=C(c2cccc(Br)c2)Nc2ncnn21 (configuration not stated)	5.3	75.0	-10.4	51.3	87.7	100.3
CC1=C(C(=O)Nc2ccccc2)C(c2cccc([N+](=O)[O-])c2)Nc2nc3ccccc3n21 (configuration not stated)	-3.3	91.2	-5.4	34.6*	81.7	96.5
CCOc1ccc(Nc2cc(=O)oc3ccccc23)cc1	-5.4	75.8	10.8	55.0	255.5*	95.1
Cc1cccc(-c2cc3nc4c(c(N5CCOCC5)n3n2)CCCC4)c1	12.2	87.2	0.2	58.3	104.3	83.8
CCOC(=O)C1CCN(c2c(N3CCN(c4ccccc4OC)CC3)c(=O)c2=O)CC1	0.3	99.7	7.2	73.3	109.8	103.3
CN1CC=C2C(C#N)=C(N)C(C#N)(C#N)C(CCc3ccccc3)C2C1 (configuration not stated)	1.1	80.4	-0.2	58.8	92.6	93.0
